Laboratory results published in ChEMBL document CHEMBL1649465, “In vitro activity of ceftaroline alone and in combination against clinical isolates of resistant gram-negative pathogens, including beta-lactamase-producing Enterobacteriaceae and Pseudomonas aeruginosa” (2009).
Converted amounts (≈) assume the structure as drawn. The source made the active and inactive calls. The rule behind the calls is not given here.

Assays:
[1] = tested on: Klebsiella pneumoniae; assay: Bactericidal activity against Klebsiella pneumoniae isolate 5436 at 1/4 times MIC after 24 hrs by time kill analysis; format: functional, organism-based
Summary of the method: (§1)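 Duplicate 24-h time-kill of the drug combination, each agent at one-fourth its MIC. […] Counts were taken by spiral plating after dilution in cold saline.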

[2] = tested on: Escherichia coli; assay: Bactericidal activity against Escherichia coli isolate 5411 at 1/4 times MIC after 24 hrs by time kill analysis; format: functional, organism-based
Summary of the method: (§2)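 Duplicate time-kill assays in 2-ml cultures of Mg/Ca-supplemented Mueller-Hinton broth. […] Samples taken at 0, 1, 2, 4, 8 and 24 h, serially diluted in cold 0.9% NaCl and spiral-plated for colony counts. Detection limit 2 log10 CFU/ml. Reported as decrease in log10 CFU/ml (mean ± SD).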

[3] = tested on: Klebsiella pneumoniae; assay: Antimicrobial activity against Klebsiella pneumoniae isolate 5436 by broth microdilution method; format: functional
[4] = tested on: Escherichia coli; assay: Bactericidal activity against Escherichia coli isolate 5401 at 1/4 times MIC after 24 hrs by time kill analysis; format: functional, organism-based; summary of the method: as §2
[5] = tested on: Klebsiella pneumoniae; assay: Antimicrobial activity against Klebsiella pneumoniae isolate 5427 by broth microdilution method; format: functional
[6] = tested on: Escherichia coli; assay: Antimicrobial activity against Escherichia coli isolate 5401 by broth microdilution method; format: functional
[7] = tested on: Klebsiella pneumoniae; assay: Antimicrobial activity against ESBL-producing Klebsiella pneumoniae by broth microdilution method; format: functional
[8] = tested on: Pseudomonas aeruginosa; assay: Antimicrobial activity against Pseudomonas aeruginosa isolate 956 by broth microdilution method; format: functional
[9] = tested on: Pseudomonas aeruginosa; assay: Bactericidal activity against Pseudomonas aeruginosa isolate 796 at 1/4 times MIC after 24 hrs by time kill analysis; format: functional, organism-based; summary of the method: as §1
[10] = tested on: Pseudomonas aeruginosa; assay: Bactericidal activity against Pseudomonas aeruginosa isolate 1037 at 1/4 times MIC after 24 hrs by time kill analysis; format: functional, organism-based; summary of the method: as §1
[11] = tested on: Pseudomonas aeruginosa; assay: Bactericidal activity against Pseudomonas aeruginosa isolate 1019 at 1/4 times MIC after 24 hrs by time kill analysis; format: functional, organism-based; summary of the method: as §1
[12] = tested on: Escherichia coli; assay: Antimicrobial activity against Escherichia coli isolate 5411 by broth microdilution method; format: functional
[13] = tested on: Escherichia coli; assay: Antimicrobial activity against ESBL-producing Escherichia coli by broth microdilution method; format: functional
[14] = tested on: Pseudomonas aeruginosa; assay: Bactericidal activity against Pseudomonas aeruginosa isolate 956 at 1/4 times MIC after 24 hrs by time kill analysis; format: functional, organism-based; summary of the method: as §1
[15] = tested on: Klebsiella pneumoniae; assay: Bactericidal activity against Klebsiella pneumoniae isolate 5427 at 1/4 times MIC after 24 hrs by time kill analysis; format: functional, organism-based; summary of the method: as §2
[16] = tested on: Pseudomonas aeruginosa; assay: Antimicrobial activity against Pseudomonas aeruginosa isolate 1019 by broth microdilution method; format: functional
[17] = tested on: Enterobacter cloacae; assay: Antimicrobial activity against Enterobacter cloacae isolate 5420 by broth microdilution method; format: functional
[18] = tested on: Pseudomonas aeruginosa; assay: Antimicrobial activity against Pseudomonas aeruginosa by broth microdilution method; format: functional
[19] = tested on: Enterobacter cloacae; assay: Antimicrobial activity against Enterobacter cloacae isolate 4073 by broth microdilution method; format: functional
[20] = tested on: Enterobacter cloacae; assay: Antimicrobial activity against […] Enterobacter cloacae by broth microdilution method; format: functional
[21] = tested on: Pseudomonas aeruginosa; assay: Antimicrobial activity against Pseudomonas aeruginosa isolate 1037 by broth microdilution method; format: functional
[22] = tested on: Pseudomonas aeruginosa; assay: Antimicrobial activity against Pseudomonas aeruginosa isolate 796 by broth microdilution method; format: functional

Compound	inhibition [1]	inhibition [2]	MIC [3] [µg/mL]	inhibition [4]	MBC [5] [µg/mL]	MIC [5] [µg/mL]	MBC [6] [µg/mL]	MIC [6] [µg/mL]	MBC [7] [µg/mL]	MIC [7] [µg/mL]	MIC [8] [µg/mL]	inhibition [9]	inhibition [10]	inhibition [11]	MBC [12] [µg/mL]	MIC [12] [µg/mL]	MBC [13] [µg/mL]	MIC [13] [µg/mL]	inhibition [14]	inhibition [15]	also measured
C[C@H]1[C@H](NC(=O)/C(=N\OC(C)(C)C(=O)O)c2csc(N)n2)C(=O)N1S(=O)(=O)O [AZTREONAM]	inactive	inactive	64 (≈ 147 µM)	inactive	1 (≈ 2.3 µM)	0.5 (≈ 1.15 µM)	0.25 (≈ 0.574 µM)	0.25 (≈ 0.574 µM)	> 0.5	> 0.25	8 (≈ 18.4 µM)	inactive	inactive	inactive	32 (≈ 73.5 µM)	8 (≈ 18.4 µM)	> 0.125	> 0.125	inactive	inactive	
NCC[C@H](O)C(=O)N[C@@H]1C[C@H](N)[C@@H](O[C@H]2O[C@H](CN)[C@@H](O)[C@H](O)[C@H]2O)[C@H](O)[C@H]1O[C@H]1O[C@H](CO)[C@@H](O)[C@H](N)[C@H]1O [AMIKACIN]	inactive	inactive	1 (≈ 1.71 µM)	inactive	2 (≈ 3.42 µM)	2 (≈ 3.42 µM)	4 (≈ 6.83 µM)	2 (≈ 3.42 µM)	1 (≈ 1.71 µM)	1 (≈ 1.71 µM)	4 (≈ 6.83 µM)	inactive	inactive	inactive	16 (≈ 27.3 µM)	8 (≈ 13.7 µM)	4 (≈ 6.83 µM)	1 (≈ 1.71 µM)	inactive	inactive	MBC [16]: 4 µg/mL (≈ 6.83 µM); MIC [16]: 4 µg/mL (≈ 6.83 µM); MBC [17]: 2 µg/mL (≈ 3.42 µM); MIC [17]: 1 µg/mL (≈ 1.71 µM); MBC [18]: 2 µg/mL (≈ 3.42 µM); MIC [18]: 2 µg/mL (≈ 3.42 µM); MBC [19]: 8 µg/mL (≈ 13.7 µM); MIC [19]: 1 µg/mL (≈ 1.71 µM); MBC [3]: 2 µg/mL (≈ 3.42 µM); MBC [20]: 1 µg/mL (≈ 1.71 µM); MIC [20]: 0.5 µg/mL (≈ 0.854 µM); MBC [8]: 64 µg/mL (≈ 109 µM); MBC [21]: 4 µg/mL (≈ 6.83 µM); MIC [21]: 2 µg/mL (≈ 3.42 µM); MBC [22]: 32 µg/mL (≈ 54.6 µM); MIC [22]: 16 µg/mL (≈ 27.3 µM)
CN(C)c1cc(NC(=O)CNC(C)(C)C)c(O)c2c1C[C@H]1C[C@H]3[C@H](N(C)C)C(O)=C(C(N)=O)C(=O)[C@@]3(O)C(O)=C1C2=O [TIGECYCLINE]	inactive	inactive	0.125 (≈ 0.213 µM)	inactive	2 (≈ 3.41 µM)	0.5 (≈ 0.854 µM)	1 (≈ 1.71 µM)	0.5 (≈ 0.854 µM)	0.5 (≈ 0.854 µM)	0.125 (≈ 0.213 µM)	16 (≈ 27.3 µM)	inactive	inactive	inactive	0.5 (≈ 0.854 µM)	0.125 (≈ 0.213 µM)	0.06 (≈ 0.102 µM)	0.06 (≈ 0.102 µM)	inactive	inactive	MBC [16]: 8 µg/mL (≈ 13.7 µM); MIC [16]: 2 µg/mL (≈ 3.41 µM); MBC [17]: 2 µg/mL (≈ 3.41 µM); MIC [17]: 0.5 µg/mL (≈ 0.854 µM); MBC [18]: 8 µg/mL (≈ 13.7 µM); MIC [18]: 2 µg/mL (≈ 3.41 µM); MBC [19]: 2 µg/mL (≈ 3.41 µM); MIC [19]: 0.5 µg/mL (≈ 0.854 µM); MBC [3]: 1 µg/mL (≈ 1.71 µM); MBC [20]: 0.5 µg/mL (≈ 0.854 µM); MIC [20]: 0.25 µg/mL (≈ 0.427 µM); MBC [8]: 128 µg/mL (≈ 219 µM); MBC [21]: 32 µg/mL (≈ 54.6 µM); MIC [21]: 8 µg/mL (≈ 13.7 µM); MBC [22]: 32 µg/mL (≈ 54.6 µM); MIC [22]: 32 µg/mL (≈ 54.6 µM)
CO/N=C(\C(=O)N[C@@H]1C(=O)N2C(C(=O)[O-])=C(C[N+]3(C)CCCC3)CS[C@H]12)c1csc(N)n1	inactive	inactive		inactive	1 (≈ 2.08 µM)	0.5 (≈ 1.04 µM)	4 (≈ 8.32 µM)	4 (≈ 8.32 µM)				inactive	inactive	inactive			0.25 (≈ 0.52 µM)		inactive	inactive	MIC [22]: 8 µg/mL (≈ 16.6 µM)
C[C@@H](O)[C@H]1C(=O)N2C(C(=O)O)=C(S[C@@H]3CN[C@H](C(=O)N(C)C)C3)[C@H](C)[C@H]12 [MEROPENEM]	inactive	inactive	0.06 (≈ 0.156 µM)	inactive	16 (≈ 41.7 µM)	4 (≈ 10.4 µM)	0.06 (≈ 0.156 µM)	0.06 (≈ 0.156 µM)	0.06 (≈ 0.156 µM)	0.03 (≈ 0.0782 µM)	0.25 (≈ 0.652 µM)	inactive	inactive	inactive	0.06 (≈ 0.156 µM)	0.06 (≈ 0.156 µM)	0.06 (≈ 0.156 µM)	0.03 (≈ 0.0782 µM)	inactive	inactive	MBC [16]: 2 µg/mL (≈ 5.22 µM); MIC [16]: 1 µg/mL (≈ 2.61 µM); MBC [17]: 0.125 µg/mL (≈ 0.326 µM); MIC [17]: 0.125 µg/mL (≈ 0.326 µM); MBC [18]: 0.125 µg/mL (≈ 0.326 µM); MIC [18]: 0.125 µg/mL (≈ 0.326 µM); MBC [19]: 0.5 µg/mL (≈ 1.3 µM); MIC [19]: 0.25 µg/mL (≈ 0.652 µM); MBC [3]: 0.06 µg/mL (≈ 0.156 µM); MBC [20]: 0.03 µg/mL (≈ 0.0782 µM); MIC [20]: 0.03 µg/mL (≈ 0.0782 µM); MBC [8]: 2 µg/mL (≈ 5.22 µM); MBC [21]: 1 µg/mL (≈ 2.61 µM); MIC [21]: 0.5 µg/mL (≈ 1.3 µM); MBC [22]: 2 µg/mL (≈ 5.22 µM); MIC [22]: 1 µg/mL (≈ 2.61 µM)
C[C@H]1COc2c(N3CCN(C)CC3)c(F)cc3c(=O)c(C(=O)O)cn1c23.C[C@H]1COc2c(N3CCN(C)CC3)c(F)cc3c(=O)c(C(=O)O)cn1c23.O [LEVOFLOXACIN]	inactive	inactive	4	inactive	2	0.25	32	32	> 0.25	> 0.25	0.5	inactive	inactive	inactive	16	8	0.06		inactive	inactive	MBC [16]: 1 µg/mL; MIC [16]: 0.5 µg/mL; MBC [17]: 0.06 µg/mL; MIC [17]: 0.06 µg/mL; MBC [18]: 0.5 µg/mL; MIC [18]: 0.25 µg/mL; MBC [19]: 0.06 µg/mL; MIC [19]: 0.06 µg/mL; MBC [3]: 4 µg/mL; MBC [20]: 0.03 µg/mL; MIC [20]: 0.03 µg/mL; MBC [8]: 1 µg/mL; MBC [21]: 0.5 µg/mL; MIC [21]: 0.25 µg/mL; MBC [22]: 2 µg/mL
